For 97 compounds, cytotoxicity results are on record in ChEMBL document CHEMBL4513216, “Probing the Open Global Health Chemical Diversity Library for Multistage-Active Starting Points for Next-Generation Antimalarials” (ACS Infect Dis, 2020).

A short description of the data set: Toxicity liver stage against HepG2, at 10uM. The class given is cell-based. The arrangement: test concentration 10 uM, cell line HepG2-A16-CD81EGFP. The following applies: human, HepG2-A16-CD81EGFP cells; read-out: INHIBITION
The method, boiled down: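 Uninfected HepG2-A16-CD81EGFP cells, 3 × 10^3 per well, 1536-well, plated on prespotted compound at 10 μM final, parasite-free screening media added to match infected plates; puromycin 10 μM positive, DMSO 0.5% negative; run in parallel with 48 h PbLuc assay at 37 °C, 5% CO2; viability by CellTiter-Glo luminescence, normalized to controls.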
On to `CC(=O)Nc1ccc2c(c1)CN(C(=O)c1ccco1)CC2`, for which the cytotoxicity at 10 µM turned out to be 6.17%.

In the case of `CCCS(=O)(=O)N1CC[C@H]2OCC[C@@]2(c2nnc(C)o2)C1`, the cytotoxicity at 10 µM came out at 8.43%.

In the case of `COc1cc(C(=O)NCC2CC2)nc2c(C)cc(F)cc12`, the cytotoxicity at 10 µM was determined as 7.52%.

Take `Cc1ccc(C)c(Oc2cc(-n3nc(C)c(C#N)c3N)nc(C)n2)c1`: the cytotoxicity at 10 µM was found to be 69.5%.

As for `CSCC(C)(O)CNC(=O)c1cc(Br)ccc1Cl` (configuration not stated), the cytotoxicity at 10 µM is -25.1%.

Turning to `CS(=O)(=O)N1Cc2ccccc2C2(CCN(C(=O)c3ccno3)CC2)C1`, the cytotoxicity at 10 µM worked out at 6.31%.

Take `CCOc1ccc(S(=O)(=O)N(C)Cc2cnn(CC)c2)cc1`: the cytotoxicity at 10 µM was 11.6%.

For `Cc1cc2nc(CN(C)c3ccc(Cl)cc3)cc(=O)n2o1`, the cytotoxicity at 10 µM was -13%.

As to `Cc1nn(C)c2cn(C(C)C(=O)NCc3ccccn3)nc12` (configuration not stated), the cytotoxicity at 10 µM was found to be 11.1%.

For `COc1ccc(CNC(Cc2ccsc2)c2ncccc2C)cc1OC` (configuration not stated), the cytotoxicity at 10 µM turned out to be 0.735%.

As to `COc1cccc([C@H]2CN(C(=O)c3ccccc3)[C@@H]3CCCN[C@H]23)c1`, the cytotoxicity at 10 µM was -25.9%.

As to `CCCn1nccc1-c1cc(C2CCN(S(C)(=O)=O)CC2)ccn1`, the cytotoxicity at 10 µM was -6.94%.

With `CCS(=O)(=O)N1CCCC(Cc2cnccn2)C1` (configuration not stated), the cytotoxicity at 10 µM is -10.3%.

Turning to `Cc1ccc(-c2cc(N)c(=O)n(CC(=O)NC3CCCCC3)n2)s1`, the cytotoxicity at 10 µM was found to be 2.98%.

For `CS(=O)(=O)N1Cc2ccccc2CC2(CCN(Cc3ccccc3)C2)C1` (configuration not stated), the cytotoxicity at 10 µM was 7.38%.

In the case of `N#Cc1cccc(OCCN2CCC(C(=O)N3CCOCC3)CC2)c1`, the cytotoxicity at 10 µM is -42.3%.

With `Cc1nc(-c2cccs2)ccc1C(=O)N1CCN(CC(C)O)CC1` (configuration not stated), the cytotoxicity at 10 µM was -45.1%.

Take `CN(C)CCNc1ncccc1CNC(=O)Nc1cc(F)cc(F)c1`: the cytotoxicity at 10 µM stood at 2.62%.

Turning to `CC(C)COc1cncc(NCCc2nnc3ccccn23)n1`, the cytotoxicity at 10 µM came out at 7.55%.

For the compound `CCN1CCCC(NC(=O)c2ccc(C)[nH]c2=O)C1` (configuration not stated), the cytotoxicity at 10 µM stood at 9.95%.

As for `CN(c1nc(Cn2cnccc2=O)cs1)C1CC1`, the cytotoxicity at 10 µM was -6.59%.

For the compound `CCCC(=O)NC1CCCN(c2cncc(Br)c2)C1` (configuration not stated), the cytotoxicity at 10 µM is -38.5%.

As to `Cn1c(N)nnc1SCc1c(F)cccc1Br`, the cytotoxicity at 10 µM is -43.2%.

`CCc1nc(CN2CCCN(C(=O)Cc3cccs3)CC2)cs1`: the cytotoxicity at 10 µM was found to be 2.55%.

In the case of `CCC(CC)NC(=O)c1cccnc1-n1cccn1`, the cytotoxicity at 10 µM was -13.9%.

As for `CN(C)c1ccc(CNC2(c3ccc(F)cc3)CCOCC2)cc1F`, the cytotoxicity at 10 µM is 0.937%.

Take `Cc1c(C(=O)NC2CCCOC2)nnn1-c1ccc(Cl)cc1F` (configuration not stated): the cytotoxicity at 10 µM stood at 8.55%.

`CC(=O)Nc1nc(CS(=O)(=O)Cc2ccccc2)cs1`: the cytotoxicity at 10 µM is -3.39%.

In the case of `CCn1cc(NC(=O)C2CCN(Cc3nc(C)c(C)s3)CC2)cn1`, the cytotoxicity at 10 µM is 6.37%.

In the case of `CCC(C)C(=O)Nc1ccc2oc(=O)n(CCN(C)C)c2c1` (configuration not stated), the cytotoxicity at 10 µM was -14.8%.

Take `C=C(C)CN1CCC(NC(=O)NCCc2ccc(N(C)C)cc2)CC1`: the cytotoxicity at 10 µM was 2.2%.

`CC(CNC(=O)c1ccc(F)cc1I)N1CCCC1` (configuration not stated): the cytotoxicity at 10 µM was 1.28%.

In the case of `Cc1cc(=O)n2ncnc2n1CC(O)COCc1ccccc1Cl` (configuration not stated), the cytotoxicity at 10 µM came out at 3.52%.

Consider `N#Cc1cccnc1NCc1ccc(S(=O)(=O)NCC2CCCO2)cc1` (configuration not stated), for which the cytotoxicity at 10 µM came to 5.98%.

For `O=C(C1CCCN(Cc2cccnc2)C1)N1CCc2sccc2C1` (configuration not stated), the cytotoxicity at 10 µM turned out to be 7.99%.

For the compound `Cc1cc(C)cc(C(=O)NCCCNc2ncccn2)c1`, the cytotoxicity at 10 µM is 32.4%.

For the compound `OCCNC1CCc2cc3c(cc21)OCCO3` (configuration not stated), the cytotoxicity at 10 µM was -5.82%.

Take `CCCNC(=O)c1cccc(CNCc2csc(C(C)C)n2)c1`: the cytotoxicity at 10 µM worked out at 6.14%.

For the compound `CC(C)N(Cc1ccc(C#N)cc1)C(=O)NCCNc1ncccn1`, the cytotoxicity at 10 µM stood at 3.78%.

Turning to `Cc1cc(C)c(CNc2nc3ccccc3cc2CO)c(=O)[nH]1`, the cytotoxicity at 10 µM turned out to be 6.37%.

With `COc1cc(F)cc(NC(=O)NCc2cccc(N(C)C)n2)c1`, the cytotoxicity at 10 µM stood at 25%.

On to `COCC(C)NS(=O)(=O)c1ccc(Br)cn1` (configuration not stated), for which the cytotoxicity at 10 µM is -6.74%.

Regarding `CC(C)Nc1nc(N2CCOCC2)nc2c1CN(Cc1ccoc1)CC2`, the cytotoxicity at 10 µM was 1.52%.

On to `CC(=O)N1CCC(n2ccc(-c3cnc(NCC(C)C)nc3)n2)CC1`, for which the cytotoxicity at 10 µM is -9.13%.

As for `CC1(C)C(C(=O)NCCC2CN(Cc3c[nH]cn3)CCO2)C1(C)C` (configuration not stated), the cytotoxicity at 10 µM is -3.67%.

For `CSCC(=O)N(C)Cc1noc(-c2ccccc2)n1`, the cytotoxicity at 10 µM is -4.34%.

For `CNS(=O)(=O)c1ccc(CN2CCCN(Cc3ccncc3)CC2)cc1`, the cytotoxicity at 10 µM worked out at 7.06%.

For `O=C1CC2(CCN(C(=O)c3cccc(Cl)c3)CC2)CN1`, the cytotoxicity at 10 µM is -3.02%.

For `Cc1nccn1-c1ccc(NC(=O)C2CCCN2CC2CC2)cc1` (configuration not stated), the cytotoxicity at 10 µM was -14%.

For the compound `CCc1nc2c(NCC3COc4c(cccc4OC)C3)ncnc2o1` (configuration not stated), the cytotoxicity at 10 µM is -0.164%.

For `OCc1ccc(CN(CCCn2ccnc2)Cc2cccnc2)o1`, the cytotoxicity at 10 µM was -6.75%.

Consider `CC(O)c1cn(CC2CCN(C(=O)c3cccc(N(C)C)c3)CC2)nn1` (configuration not stated), for which the cytotoxicity at 10 µM is -0.412%.

For `COc1ccc(OC2CCN(c3ccncc3)CC2)cc1`, the cytotoxicity at 10 µM was determined as 2.1%.

In the case of `COc1ccc2c(c1)C(C(=O)N(C)CCCc1cnn(C)c1)CC(=O)N2` (configuration not stated), the cytotoxicity at 10 µM was -46.9%.

Take `COc1ccccc1C1CNC(=O)c2nc(-c3nccn3C)[nH]c2C1` (configuration not stated): the cytotoxicity at 10 µM stood at 4.2%.

On to `Cc1cnc(C)c(-c2cccc(-c3ccn(CCN4CCCC4)n3)c2)n1`, for which the cytotoxicity at 10 µM was -10.5%.

Turning to `NC(=O)CN1CCC(C(=O)NCc2nc(-c3ccc(F)cc3)cs2)CC1`, the cytotoxicity at 10 µM is -5.79%.

As for `O=C(C1CCC1)N1CCC(C2CCN(Cc3ccc(Cl)cc3)C2)CC1` (configuration not stated), the cytotoxicity at 10 µM is -10.5%.

On to `Cc1cc(C(=O)N[C@H]2COC[C@@H]2N2CCOCC2)c2ccc(F)cc2n1`, for which the cytotoxicity at 10 µM is -48.2%.

Take `CC(C)CN1CC2(CCN(C(=O)c3nc4ncccn4n3)CC2)CC1=O`: the cytotoxicity at 10 µM is 0.345%.

`COc1cc(N2CCOC(c3ccc(F)cc3)C2)ncn1` (configuration not stated): the cytotoxicity at 10 µM came out at 15.3%.

In the case of `Cc1ccc(C(=O)NCCN2CCOCC2)cc1N(C)S(C)(=O)=O`, the cytotoxicity at 10 µM was 15.1%.

As for `COc1ccc(-c2nc3c([nH]2)CCNC3C(=O)O)c2ccccc12` (configuration not stated), the cytotoxicity at 10 µM was 8.63%.

For `Cc1cc(C)c2cc(CNCC3CCCO3)c3nn(C)c(=O)n3c2c1` (configuration not stated), the cytotoxicity at 10 µM was -4.63%.

Consider `O=C(CN1C=Nc2ccccc2S1(=O)=O)NCCCc1ccccc1`, for which the cytotoxicity at 10 µM was -3.54%.

Regarding `CN(CCOc1cccc(F)c1)Cc1nc2c(cnn2C)c(=O)[nH]1`, the cytotoxicity at 10 µM is -0.966%.

Turning to `NC(=O)C1CCN(Cc2csc(-c3ncccn3)n2)CC1`, the cytotoxicity at 10 µM was -6.04%.

Take `c1ccc2oc(CN3CCCCC3Cn3cncn3)nc2c1` (configuration not stated): the cytotoxicity at 10 µM was -13.9%.

For `CCc1nccn1C1CCCN(C(=O)c2cnn3cccnc23)C1` (configuration not stated), the cytotoxicity at 10 µM is -18.2%.

For the compound `O=C(COc1ccc(Cl)cc1)N1CCOCC1c1ncon1` (configuration not stated), the cytotoxicity at 10 µM is -21%.

On to `Cc1cc(NC(=O)CN2CCOC(Cn3nc(C)cc3C)C2)n(C)n1` (configuration not stated), for which the cytotoxicity at 10 µM was -7.91%.

Consider `CC(NC(=O)CSCC#N)c1ccccc1` (configuration not stated), for which the cytotoxicity at 10 µM is -5.9%.

As to `c1ccc2oc(N3CCCCC3Cn3cncn3)nc2c1` (configuration not stated), the cytotoxicity at 10 µM is -7.59%.

With `Cc1ccccc1-c1noc(CN2CCn3c(nnc3C3CC3)C2)n1`, the cytotoxicity at 10 µM was -7.64%.

Consider `O=C(Nc1cnn(CCN2CCOCC2)c1)c1ccccc1O`, for which the cytotoxicity at 10 µM is -3.38%.

Consider `Cc1ccc(Cc2cnc(NC(=O)C3CNC(=O)N3)s2)cc1F` (configuration not stated), for which the cytotoxicity at 10 µM was 1.11%.

As for `Cc1ccccc1CCNC(=O)C1CC(=O)N(CC(F)(F)F)C1` (configuration not stated), the cytotoxicity at 10 µM was -6.17%.

For `COCC1CN(CC2CC2)Cc2nn(C)cc21` (configuration not stated), the cytotoxicity at 10 µM turned out to be 0.281%.

For the compound `COc1ccc(C[C@H]2CN(c3cc(OC)ncn3)CC[C@@H]2OC)cc1`, the cytotoxicity at 10 µM was found to be 50%.

As to `O=C(c1ccncc1F)N1Cc2nc(COCC3CC3)oc2C1`, the cytotoxicity at 10 µM was -99.9%.

Regarding `O=S(=O)(c1cccnc1)N1C[C@@H]2COC[C@]2(CN2CCOCC2)C1`, the cytotoxicity at 10 µM was determined as 5.86%.

Consider `CN(Cc1ccncc1)C1CC2(CCN(c3ncc(F)cn3)CC2)C1`, for which the cytotoxicity at 10 µM is 52.4%.

As for `Cn1cccc1C(=O)N1CC[C@H]2[C@H]1CCN2CC1CC1`, the cytotoxicity at 10 µM was -3.86%.

Regarding `CCCN1CCc2c(C(=O)N(C)Cc3ccccn3)nn(C)c2C1`, the cytotoxicity at 10 µM was -1.92%.

Consider `Cc1ccc2c(c1)C1(CCNCC1)CC2NCCO` (configuration not stated), for which the cytotoxicity at 10 µM is -105%.

As to `CCC(=O)Nc1ccc2c(c1)C1(CCOCC1)CN2CCOC`, the cytotoxicity at 10 µM was -99%.

For the compound `Cc1ccc(N2CC[C@@H]3[C@@H]2CCN3C(=O)Cc2ccsc2)nn1`, the cytotoxicity at 10 µM was -93.9%.

On to `CCOc1c(Br)cc(CNCCc2nnc3n2CCCCC3)cc1OC`, for which the cytotoxicity at 10 µM was -59.6%.

Turning to `COc1cc(N2CCC3(CCN(Cc4csc(C)n4)C3)CC2)ncn1`, the cytotoxicity at 10 µM is -118%.

`Cc1ccc(C(=O)N2CCC3(CC2)CC(N2CCOCC2)C3)cc1`: the cytotoxicity at 10 µM came out at 1.93%.

As to `O=C1CC[C@H]2[C@H](CCN2c2ncccn2)N1c1ccccc1`, the cytotoxicity at 10 µM amounted to 5.77%.

Turning to `COc1ncccc1CNC1CCc2c(ccc(=O)n2CC2CC2)C1` (configuration not stated), the cytotoxicity at 10 µM was -110%.

In the case of `Cc1nc(COC[C@@H]2CC[C@H]3NCC[C@H]3O2)cs1`, the cytotoxicity at 10 µM was -3.15%.

For the compound `C1CC(N2C[C@@H]3COC[C@]3(COCC3CCOCC3)C2)C1`, the cytotoxicity at 10 µM is -111%.

On to `CN(Cc1ccco1)[C@@H]1CN(Cc2cccnc2)[C@@H]2CCCO[C@H]12`, for which the cytotoxicity at 10 µM is -79.8%.

For the compound `CCC=C(C)C(=O)NCc1ccnc(OC2CCOCC2)c1`, the cytotoxicity at 10 µM worked out at 5.48%.

Regarding `C=c1ccoc1=C1NN=C(CNC2CCCN(c3cccnn3)C2)O1` (configuration not stated), the cytotoxicity at 10 µM was -9.48%.
